Experimental data taken from ChEMBL document CHEMBL3120102, “Structure-based design, synthesis and biological evaluation of novel anthra[1,2-d]imidazole-6,11-dione homologues as potential antitumor agents” (2013).

Test system: MDA-MB-468
Experiment: Cytotoxicity against human MDA-MB-468 cells assessed as cell growth at 10 uM after 48 hrs by SRB assay
Type: functional
Conditions: MDA-MB-468, 48 h, read-out: Activity
Summary of the method: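 First stage of the NCI 60 human tumour cell line screen: a single dose is tested against every line. Cell growth is read as cellular protein by sulforhodamine B colorimetry after 48 h of drug exposure, with reference to a time-zero control and to untreated plates.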

O=C1c2ccccc2C(=O)c2c1ccc1nc3n(c21)CCS3
growth at 10 µM: 69.7%
